Shown are actives, neighbours in structure and some others; about 2.3% of the full set was active somewhere.
RORA act = activates the human nuclear receptor RORA. P35398. CHO-K1 Gal4-RORA LBD luciferase reporter, luminescence; percent increase over mock-subtracted basal signal. activation, % at 10 µM. 65,000 tested, 1.5% active;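 active = activation above the mean of all tested compounds plus 3 SD, cut at about 49% in these data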
SF-1 act = activators of human nuclear receptor SF-1. AID 522. 65,000 tested, 1.9% active. activation, % at 10 µM. CHO-K1 Gal4-SF-1 LBD luciferase reporter; % increase over DMSO SF-1-specific signal;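 active = activation above the mean activation of all tested compounds plus 3 SD, cut at about 50% in these data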
Target sequence (Q13285 whole entry, looked up, the tested form may be a part): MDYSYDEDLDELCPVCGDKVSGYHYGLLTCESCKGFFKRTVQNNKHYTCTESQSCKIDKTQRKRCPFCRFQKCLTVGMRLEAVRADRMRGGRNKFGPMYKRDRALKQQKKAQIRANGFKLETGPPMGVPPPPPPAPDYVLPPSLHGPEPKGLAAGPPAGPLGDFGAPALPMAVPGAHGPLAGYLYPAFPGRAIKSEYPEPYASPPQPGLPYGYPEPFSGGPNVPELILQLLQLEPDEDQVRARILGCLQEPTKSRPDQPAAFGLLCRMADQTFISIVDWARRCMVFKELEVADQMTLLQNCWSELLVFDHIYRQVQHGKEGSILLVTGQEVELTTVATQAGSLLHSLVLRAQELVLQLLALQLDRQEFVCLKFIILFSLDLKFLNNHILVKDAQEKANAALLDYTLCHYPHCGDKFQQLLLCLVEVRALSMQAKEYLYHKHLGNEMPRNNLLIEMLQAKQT
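System: CHO-K1 cells with Gal4–hSF-1 LBD chimera plus Gal4-driven luciferase; quantity: 4,000 CHO-K1 cells per well; compound: one dose, 10 µM compound, 1% DMSO; times: 20 h compound treatment, 37 °C; measured by: SteadyLite luciferase luminescence; read-out: percent activation versus DMSO; benchmarks: DMSO and mock-transfected background; replicates: one test per compound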
JNK3 inh = JNK3 (human) kinase inhibition; inhibition, % at 8 µM; purified JNK3 kinase activity, HTS; AID 746; 60,000 tested, 0.61% active; P53779; in the data active = inhibition above about 17%
Candida biofilm = kills Candida albicans biofilms; C. albicans biofilm + clotrimazole, Alamar Blue; inhibition, % at 6 µM; 85,000 tested, 0.14% active; AID 834;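 active = inhibition above 20%; inactive = inhibition below 20%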;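 also: preformed 24 hr biofilms exposed to compound for 48 hr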
Hits are given with their value; . = inactive; / = not tested or not shown.

SMILES	RORA act	SF-1 act	JNK3 inh	Candida biofilm
Clc1cc(Cl)c2nc(N3CCCC3)sc2c1	.	60	.	.
COc1ccc(F)cc1S(=O)(=O)NC1CCCC1	/	/	/	.
O=C1OC(c2ccccc2)=C/C1=C/N1CCCCC1	71	.	.	.
Cc1ccc2oc(-c3ccc(NC(=O)CC(C)C)cc3)nc2c1	55.2	.	.	.
Cc1ccc(NC(=O)Nc2ccc(F)cc2)nc1	.	82.9	.	.
COc1cc(NC(=O)NCc2ccncc2)cc(OC)c1OC	.	.	.	.
COc1cc2[nH]c(=O)n(CCC(=O)NC3CCCC3)c(=O)c2cc1OC	.	.	.	.
O=C(CCSc1ccccc1)N1CCOCC1	.	52	.	.
Cc1cc(N2CCCCC2)n2ncc(-c3ccc(Cl)cc3)c2n1	87	62	.	.
COc1ccc(-c2cn3c(C)c(C(=O)NCCN4CCOCC4)sc3n2)cc1	.	.	.	.
COc1cc(-c2c(C#N)c(N)nc3c2CCCC3)ccc1O	.	.	.	.
O=C(c1cc2c(=O)oc3ccccc3c2s1)N1CCN(c2ccccn2)CC1	.	.	/	.
COc1ccccc1-c1nc(-c2ccncc2)no1	58	.	.	.
CC(=O)Nc1c(O)nc(SCC(=O)Nc2ccc(C(C)=O)cc2)[nH]c1=O	58	50	.	.
COc1ccc2nc3sc(C(=O)NCc4cccs4)c(N)c3cc2c1	.	74	.	.
Cc1cc(S(=O)(=O)Nc2cc(C)c(O)c(C)c2)c(C)s1	/	/	/	.
COc1ccc2oc(C(=O)c3ccccc3)c(N)c2c1	/	/	/	.
CCCNC(=O)N1CCN(S(=O)(=O)c2ccc(C)c(C)c2)CC1	.	.	.	20
Cn1ncc2c1ncn1nc(COc3ccc4ccccc4c3)nc21	.	.	.	.
Fc1cc(F)c2nc(N3CCCCC3)sc2c1	.	65	.	.
CC(Sc1ccc(Cl)cc1)C(=O)Nc1ccc(S(=O)(=O)N2CCOCC2)cc1 (stereo not given)	/	/	/	.
Nc1nc2ccccc2n1/N=C/c1ccc(Br)cc1	69.5	69.1	.	.
COc1ccc(Cc2nnc(NC(=O)c3cccs3)s2)cc1	51	.	.	.
O=C(NCCSCc1ccco1)Nc1ccc(Cl)cc1	.	65	.	.
COc1ccc(-c2cnn(-c3ccccc3)c2N)cc1OC	.	.	.	.
SMILES	RORA act	SF-1 act	JNK3 inh	Candida biofilm
COc1ccc(C2=NOC(CN3C(=O)c4ccccc4S3(=O)=O)C2)cc1 (stereo not given)	.	67	.	.
CC(N)(Cc1ccc(O)cc1)C(=O)O (stereo not given)	/	/	/	.
CCOC(=O)Nc1ccc2c(C)cc(=O)oc2c1	53	56	.	.
Cc1cc(C)nc(SCc2nnc(SCc3ccccc3Cl)o2)n1	.	.	.	.
O=C(CSc1nc2ccccc2[nH]1)N1CCN(c2ccccc2)CC1	.	.	.	.
CC(=O)Nc1ccc(S(=O)(=O)N2CCC(n3cnc4cc(F)ccc43)CC2)cc1	.	.	23	.
O=C(CSc1ccc2ccccc2n1)N1CCC(c2noc3ccc(F)cc23)CC1	/	/	/	.
Cc1ccc2nc(NC(=O)Cn3cc4c(n3)CCCCC4)sc2c1	.	.	.	/
COC(=O)c1c(C)[nH]c(C(=O)CSc2ccc(Cl)cc2)c1C	/	/	/	.
CC(C)CO/C(=N/S(=O)(=O)c1ccccc1)c1ccccc1	/	/	/	73
CC(=NC1CCCCC1)C1=C(O)c2ccccc2C1=O	88	.	.	.
N#Cc1cn(-c2ccccc2)nc1-c1ccc2c(c1)OCCO2	62	55	.	.
Cn1ccnc1SCC(=O)Nc1ccc(Oc2ccccc2)cc1	60	.	.	.
COc1cccc(NC(=O)c2nnn(CCc3ccccc3)c2N)c1	53	84	.	.
O=C(NCCC1=CCCCC1)C1CCCN(c2nc3ccccc3o2)C1 (stereo not given)	.	.	.	.
Cc1ccc2nc3ccc(N4CCCC4)nn3c(=O)c2c1	54	.	.	/
CCn1c(COc2ccc3c(c2)OCO3)nnc1SCC(=O)c1ccc(Cl)cc1	/	/	/	.
c1cc(-c2nc3cc(Oc4ccc5oc(-c6ccncc6)nc5c4)ccc3o2)ccn1	.	.	.	.
CC(C)Cn1c(-c2ccc(C#N)cc2)nc2c1c(=O)[nH]c(=O)n2CC(C)C	/	/	/	.
CSCC[C@H](NC(=O)c1nn(C)c(=O)c2ccccc12)c1nc2ccccc2[nH]1	/	/	/	.
CC(NC(=O)C1CCCN(C(=O)N(C)C)C1)c1ccccc1 (stereo not given)	/	/	/	.
Cc1cccc(OCCn2c(=O)n(C)c3ccccc32)c1	67	81	.	.

Bioassay records deposited in PubChem by several laboratories.
